Data: PMC2858063 (Steroids, 2010)

Key:
hu-mPRα [1] = target: T1, hu-mPRα (Homo sapiens, UniProt Q86WK9); assay: hu-mPRα steroid binding assay; settings: for RBA (Relative Binding Affinity): compared with progesterone (=100), human mPRα; for binding to hu-mPRα (in words): this study, Fig. 1, Table 1
T1 sequence (Q86WK9 1-346): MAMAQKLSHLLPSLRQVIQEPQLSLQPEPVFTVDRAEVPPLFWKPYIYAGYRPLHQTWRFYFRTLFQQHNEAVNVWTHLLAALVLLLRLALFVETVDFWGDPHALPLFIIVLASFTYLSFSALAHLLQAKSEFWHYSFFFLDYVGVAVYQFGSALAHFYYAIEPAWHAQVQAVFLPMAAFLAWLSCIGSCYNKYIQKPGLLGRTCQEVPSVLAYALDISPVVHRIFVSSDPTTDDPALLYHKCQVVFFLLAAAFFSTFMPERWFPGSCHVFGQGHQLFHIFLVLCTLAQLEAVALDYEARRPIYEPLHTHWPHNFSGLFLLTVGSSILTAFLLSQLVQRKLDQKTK

hu-mPRα [2] = target: T1, hu-mPRα; assay: MAPK activation assay; assay type: cell-based; settings: 100 nM, 10 min, mPRα-transfected MDA-MB-231 cells
Method in brief: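 Control and mPRα-transfected MDA-MB-231 cells were serum-starved 5–6 days, then treated 10 min with progestins (100 nM; 1–100 nM for concentration-response), with EGF as positive control. Lysis was in RIPA buffer plus protease inhibitors. Lysate (10 μg/lane, non-reducing) ran on duplicate SDS gels, was blotted, and was probed for total or phospho-p42/44 with rabbit monoclonals, then HRP anti-rabbit 1 h. Detection was by chemiluminescence on film. Runs were repeated 3–4 times, with statistics versus vehicle.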

human nPR = target: T2, human nPR (Homo sapiens, UniProt P06401); assay: nPR steroid binding assay; settings: that of progesterone
T2 sequence (P06401 679-933 limits assumed): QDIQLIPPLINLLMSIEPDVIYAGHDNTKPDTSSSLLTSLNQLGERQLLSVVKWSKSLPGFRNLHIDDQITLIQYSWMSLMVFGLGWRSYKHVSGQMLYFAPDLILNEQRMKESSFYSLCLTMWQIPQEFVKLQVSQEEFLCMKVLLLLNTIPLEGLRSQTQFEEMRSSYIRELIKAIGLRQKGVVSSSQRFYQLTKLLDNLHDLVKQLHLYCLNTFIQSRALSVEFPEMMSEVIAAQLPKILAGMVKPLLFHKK

human PR-B = target: T3, human PR-B (Homo sapiens, UniProt P06401); assay: nPR luciferase reporter assay; assay type: cell-based; settings: for nPR antagonist activity: 20 and 100 nM in the presence of 5 nM progesterone
T3 sequence (P06401 1-933): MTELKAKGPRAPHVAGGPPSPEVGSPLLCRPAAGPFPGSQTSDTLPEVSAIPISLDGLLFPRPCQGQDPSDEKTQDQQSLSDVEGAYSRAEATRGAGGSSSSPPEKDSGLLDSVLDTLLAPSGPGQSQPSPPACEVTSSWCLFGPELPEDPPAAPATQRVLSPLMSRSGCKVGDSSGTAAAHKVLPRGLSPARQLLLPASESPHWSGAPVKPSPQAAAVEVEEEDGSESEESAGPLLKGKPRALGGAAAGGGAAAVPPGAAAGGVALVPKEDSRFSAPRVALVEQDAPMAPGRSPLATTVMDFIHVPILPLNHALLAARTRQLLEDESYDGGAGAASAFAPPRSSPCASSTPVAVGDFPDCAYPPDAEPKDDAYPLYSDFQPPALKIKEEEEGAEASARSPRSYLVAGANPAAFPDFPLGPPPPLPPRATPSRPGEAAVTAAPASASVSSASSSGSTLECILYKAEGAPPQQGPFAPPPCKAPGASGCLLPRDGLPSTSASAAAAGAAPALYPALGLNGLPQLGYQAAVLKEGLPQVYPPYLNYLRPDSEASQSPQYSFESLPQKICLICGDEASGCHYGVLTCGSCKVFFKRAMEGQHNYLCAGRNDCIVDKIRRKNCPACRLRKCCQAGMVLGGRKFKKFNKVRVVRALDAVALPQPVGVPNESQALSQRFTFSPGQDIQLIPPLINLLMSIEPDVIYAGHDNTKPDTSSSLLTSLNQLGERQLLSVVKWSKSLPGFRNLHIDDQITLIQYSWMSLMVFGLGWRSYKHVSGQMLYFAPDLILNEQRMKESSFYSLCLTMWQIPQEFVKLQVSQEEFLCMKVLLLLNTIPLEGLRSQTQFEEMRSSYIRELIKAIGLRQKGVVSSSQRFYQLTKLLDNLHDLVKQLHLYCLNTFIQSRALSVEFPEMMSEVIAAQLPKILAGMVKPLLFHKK
Method in brief: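 MCF-7 cells in phenol red-free DMEM were co-transfected with human PR-B vector (0.25 μg), MMTV-luciferase reporter (0.6 μg) and Renilla pRL-TK (0.5 μg). […] Cells grew overnight to 90% confluence. Dual-luciferase readings were taken, 10 s each. Firefly/Renilla ratio was reported, in triplicate.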

female rabbits = settings: s.c.; cited from earlier work

| Compound | RBA (Relative Binding Affinity) (hu-mPRα [1]) [%] | binding to hu-mPRα (in words) (hu-mPRα [1]) | MAPK activation (phosphorylation of ERK) (hu-mPRα [2]) | relative binding affinity for nPR (human nPR) [%] | nPR antagonist activity (human PR-B) | progestational activity in comparison with progesterone (female rabbits) | nPR agonist activity (human PR-B; PR-B and PRE-luciferase reporter in MCF-7 cells, 50 nM (19-CH2P4 also 1–50 nM)) |
| --- | --- | --- | --- | --- | --- | --- | --- |
| 19a-methylprogesterone [19a-Methylprogesterone (Org OD 13-0)] | 92.7 | relatively high affinity | mPRα agonists | 2.3 | weak antagonist activity | – | – |
| C=C[C@]12CCC(=O)C=C1CC[C@H]1[C@@H]3CC[C@H](C(C)=O)[C@@]3(C)CC[C@@H]12 [10-ethenyl-19-norprogesterone] | 257.7 | affinities higher than that of progesterone | mPRα agonists | 12.9 | weak antagonist activity | – | – |
| CC[C@H]1CC[C@H]2[C@@H]3CCC4=CC(=O)CC[C@]4(C)[C@H]3CC[C@]12C(C)=O [13-Acetyl-18-norpregn-4-en-3-one] | <1 | lost all affinity | – | – | – | 1/4 | – |
| CC(=O)[C@H]1CC[C@H]2[C@@H]3CCC4=CC(=O)CC[C@]4(C)[C@H]3CC[C@]12C(C)=O [13-Acetyl-18-norprogesterone] | 49.9 | low binding affinities | – | – | – | 1/3 | – |
| C=C[C@]12CC[C@H]3[C@@H](CCC4=CC(=O)CC[C@@]43C)[C@@H]1CC[C@@H]2C(C)=O [13-ethenyl-18-norprogesterone] | 168.2 | affinities higher than that of progesterone | mPRα agonists | – | – | – | showed nPR agonist activity |
